Tests used:
[1] = target: T1, Serotonin 3 (5-HT3) receptor (Rattus norvegicus, UniProt P35563+Q9JJ16); assay: In vitro binding affinity at serotonin 5-hydroxytryptamine 3 receptor in rat cortex by [3H]granisetron displacement.
T1 sequence (P35563 whole entry): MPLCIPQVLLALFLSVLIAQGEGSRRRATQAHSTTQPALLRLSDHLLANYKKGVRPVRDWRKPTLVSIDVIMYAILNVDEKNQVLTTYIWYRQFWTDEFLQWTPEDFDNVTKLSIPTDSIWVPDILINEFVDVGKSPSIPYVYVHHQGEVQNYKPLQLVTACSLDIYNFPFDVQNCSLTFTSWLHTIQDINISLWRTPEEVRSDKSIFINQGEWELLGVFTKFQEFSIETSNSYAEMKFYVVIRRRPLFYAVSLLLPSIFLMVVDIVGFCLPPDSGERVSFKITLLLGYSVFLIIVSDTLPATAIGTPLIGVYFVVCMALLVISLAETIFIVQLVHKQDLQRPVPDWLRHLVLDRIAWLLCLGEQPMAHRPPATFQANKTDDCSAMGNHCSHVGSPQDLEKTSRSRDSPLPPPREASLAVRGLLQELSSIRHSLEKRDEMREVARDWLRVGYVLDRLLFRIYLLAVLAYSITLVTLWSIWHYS
T1 sequence (Q9JJ16 whole entry): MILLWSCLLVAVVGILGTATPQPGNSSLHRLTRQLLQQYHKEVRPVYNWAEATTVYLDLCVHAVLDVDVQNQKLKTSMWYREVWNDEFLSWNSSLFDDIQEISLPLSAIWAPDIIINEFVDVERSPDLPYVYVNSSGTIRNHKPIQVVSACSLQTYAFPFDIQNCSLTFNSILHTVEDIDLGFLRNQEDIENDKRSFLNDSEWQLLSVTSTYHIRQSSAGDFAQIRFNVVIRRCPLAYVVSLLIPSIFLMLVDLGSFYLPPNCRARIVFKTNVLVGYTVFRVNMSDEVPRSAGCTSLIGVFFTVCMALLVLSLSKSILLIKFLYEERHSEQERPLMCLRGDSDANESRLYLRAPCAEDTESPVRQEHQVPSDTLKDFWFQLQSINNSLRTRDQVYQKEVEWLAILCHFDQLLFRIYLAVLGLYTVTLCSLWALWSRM
Method in brief: (§1)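 Competition binding was run with radioligand displacement: [3H]spiroperidol for D2-like, [3H]prazosin for α1 and [3H]granisetron for 5-HT3. D2 values are the mean of three independent experiments.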

[2] = target: Sigma non-opioid intracellular receptor 1 (Homo sapiens) (UniProt Q99720); assay: Binding affinity ratio of sigma 2 receptor to that of sigma 1 receptor
Sequence of Sigma non-opioid intracellular receptor 1 (Homo sapiens) (Q99720 whole entry): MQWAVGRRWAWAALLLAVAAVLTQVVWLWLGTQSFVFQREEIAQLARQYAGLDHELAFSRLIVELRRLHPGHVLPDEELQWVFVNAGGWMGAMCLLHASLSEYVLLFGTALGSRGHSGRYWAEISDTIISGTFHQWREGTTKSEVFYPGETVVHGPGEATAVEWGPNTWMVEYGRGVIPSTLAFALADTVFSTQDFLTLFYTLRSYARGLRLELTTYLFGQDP
Method in brief: (§2)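 Sigma-1 binding used guinea pig brain membranes without cerebellum with (+)-[3H]pentazocine. […] IC50 came from 6–9 drug concentrations in two or three experiments with duplicate samples, then converted to apparent Ki. Ratios are computed from these Ki values.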

D(2) dopamine receptor = D(2) dopamine receptor (Rattus norvegicus, UniProt P61169); assay: In vitro binding affinity at Dopamine receptor D2 in rat striatum by [3H]spiroperidol displacement.; format: tissue-based; method in brief: as §1
Sequence of D(2) dopamine receptor (P61169 whole entry): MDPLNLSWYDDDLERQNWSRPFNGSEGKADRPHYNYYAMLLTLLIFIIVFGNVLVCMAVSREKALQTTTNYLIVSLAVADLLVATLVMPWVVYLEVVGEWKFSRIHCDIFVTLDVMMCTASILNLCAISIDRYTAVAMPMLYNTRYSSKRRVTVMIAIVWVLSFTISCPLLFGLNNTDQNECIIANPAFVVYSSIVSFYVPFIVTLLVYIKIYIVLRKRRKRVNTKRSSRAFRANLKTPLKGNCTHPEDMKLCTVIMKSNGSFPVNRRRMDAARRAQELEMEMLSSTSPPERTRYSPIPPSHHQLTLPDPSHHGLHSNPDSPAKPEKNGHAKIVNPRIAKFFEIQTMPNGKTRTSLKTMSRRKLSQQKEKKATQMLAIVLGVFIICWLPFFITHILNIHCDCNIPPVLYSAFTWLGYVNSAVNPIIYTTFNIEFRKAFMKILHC

Cavia porcellus [3] = species: Cavia porcellus; assay: Inhibition of electrically stimulated contractions of the isolated guinea pig badder.; format: functional
Sigma 2 receptor [4] = assay: In vitro binding affinity at opioid sigma-2 receptor in rat liver membranes by [3H]-DTG displacement in the presence of 1 uM (+)-pentazocine.; format: cell membranes, Membrane
[5] = target: T2, Adrenergic receptor alpha-1 (Rattus norvegicus, UniProt P15823+P23944+P43140); assay: In vitro binding affinity at alpha-1 adrenergic receptor in rat cortex by [3H]prazosin displacement.; method in brief: as §1
T2 sequence (P15823 whole entry): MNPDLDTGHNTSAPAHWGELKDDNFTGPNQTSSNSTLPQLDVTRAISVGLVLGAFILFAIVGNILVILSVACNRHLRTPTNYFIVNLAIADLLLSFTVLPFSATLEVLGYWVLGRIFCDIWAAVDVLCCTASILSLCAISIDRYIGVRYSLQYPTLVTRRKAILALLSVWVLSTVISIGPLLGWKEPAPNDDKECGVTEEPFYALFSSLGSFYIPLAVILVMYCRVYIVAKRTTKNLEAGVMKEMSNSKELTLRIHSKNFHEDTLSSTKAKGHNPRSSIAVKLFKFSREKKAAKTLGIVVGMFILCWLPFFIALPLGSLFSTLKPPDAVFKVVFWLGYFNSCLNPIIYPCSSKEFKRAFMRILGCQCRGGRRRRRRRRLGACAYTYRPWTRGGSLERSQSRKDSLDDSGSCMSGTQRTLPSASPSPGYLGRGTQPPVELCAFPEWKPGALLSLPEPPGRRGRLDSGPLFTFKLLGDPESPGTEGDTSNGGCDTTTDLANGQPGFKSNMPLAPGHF
T2 sequence (P23944 whole entry): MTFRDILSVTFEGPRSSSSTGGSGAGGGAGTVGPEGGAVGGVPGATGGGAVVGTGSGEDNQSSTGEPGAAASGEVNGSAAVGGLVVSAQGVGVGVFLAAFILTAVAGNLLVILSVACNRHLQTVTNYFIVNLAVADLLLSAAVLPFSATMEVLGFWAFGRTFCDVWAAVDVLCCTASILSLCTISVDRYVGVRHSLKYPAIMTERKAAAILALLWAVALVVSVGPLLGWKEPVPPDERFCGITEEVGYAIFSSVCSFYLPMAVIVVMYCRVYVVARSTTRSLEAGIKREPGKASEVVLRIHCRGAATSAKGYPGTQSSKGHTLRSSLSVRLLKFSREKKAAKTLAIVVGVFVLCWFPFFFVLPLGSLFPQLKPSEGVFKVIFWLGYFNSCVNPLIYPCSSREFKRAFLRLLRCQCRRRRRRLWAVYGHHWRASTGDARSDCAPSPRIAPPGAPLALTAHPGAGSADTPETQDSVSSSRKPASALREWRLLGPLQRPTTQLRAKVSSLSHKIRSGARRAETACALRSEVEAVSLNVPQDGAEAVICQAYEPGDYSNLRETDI
T2 sequence (P43140 whole entry): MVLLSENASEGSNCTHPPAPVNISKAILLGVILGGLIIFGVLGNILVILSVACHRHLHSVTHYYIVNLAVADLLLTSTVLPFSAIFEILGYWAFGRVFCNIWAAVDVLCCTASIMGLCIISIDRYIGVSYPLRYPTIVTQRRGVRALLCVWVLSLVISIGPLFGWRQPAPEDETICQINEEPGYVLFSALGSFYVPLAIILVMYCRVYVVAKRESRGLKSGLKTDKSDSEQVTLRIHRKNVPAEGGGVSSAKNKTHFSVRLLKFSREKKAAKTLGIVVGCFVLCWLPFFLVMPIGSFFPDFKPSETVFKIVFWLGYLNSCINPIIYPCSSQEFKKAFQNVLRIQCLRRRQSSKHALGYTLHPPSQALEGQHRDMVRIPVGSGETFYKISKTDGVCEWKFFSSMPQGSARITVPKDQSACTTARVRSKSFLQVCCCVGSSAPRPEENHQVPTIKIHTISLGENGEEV

[6] = target: Sigma non-opioid intracellular receptor 1 (Homo sapiens) (UniProt Q99720); assay: Binding affinity ratio of sigma 1 receptor to that of sigma 2 receptor; method in brief: as §2
Cavia porcellus [7] = species: Cavia porcellus; assay: Inhibition of electrically stimulated contractions of the isolated guinea pig badder at 30 uM.; format: functional
Sigma 2 receptor [8] = assay: In vitro binding affinity at opioid sigma-2 receptor in rat liver membranes by [3H]DTG displacement in the presence of 1 uM (+)-pentazocine.; format: cell membranes, Membrane

Ki [1] [µM] | Ratio [2] | Ki (D(2) dopamine receptor) [µM] | EC50 (Cavia porcellus [3]) [µM] | Ki (Sigma 2 receptor [4]) [µM] | Ki [5] [µM] | Ratio [6] | Ki (Sigma 2 receptor [8]) [µM] | Compound | inhibition at 30 µM (Cavia porcellus [7]) [%]
> 0.7 | 13 | 1.62 | 16.1 | 0.0211 | > 7.5 |  |  | COc1cccc2c1CCCC2CCN1CCN(C2CCCCC2)CC1 (stereo unspecified) | 
> 0.7 | 1.1 |  |  | 0.00068 | > 7.5 |  |  | c1ccc2c(c1)CCCC2CCCN1CCN(C2CCCCC2)CC1 (stereo unspecified) | 
> 0.7 |  |  | 1.82 | 0.00069 | > 7.5 | 3.1 |  | c1ccc2c(CCCN3CCN(C4CCCCC4)CC3)cccc2c1 | 
> 0.7 |  | 3.67 | 9.94 | 0.00358 | > 7.5 |  |  | COc1cccc2c1CCCC2CCCCN1CCN(C2CCCCC2)CC1 (stereo unspecified) | 
> 0.7 |  | 0.479 |  | 0.00122 | > 7.5 | 7.4 |  | COc1ccc2c(c1)C(CCCN1CCN(C3CCCCC3)CC1)CCC2 (stereo unspecified) | 
> 0.7 |  | 0.604 | 2.62 | 0.00034 | > 7.5 |  |  | COc1cccc2c1CCCC2CCCN1CCN(C2CCCCC2)CC1 (stereo unspecified) | 
> 0.7 |  |  | 1.5 | 0.00209 | > 7.5 |  |  | COc1cccc2c1CCC[C@@H]2CCCN1CCN(C2CCCCC2)CC1 | 
> 0.7 |  |  |  | 0.00266 | > 7.5 |  |  | Oc1cccc2c1CCCC2CCCN1CCN(C2CCCCC2)CC1 (stereo unspecified) | 
> 0.7 | 20 | 1.16 | 6.97 |  | > 7.5 |  | 0.0079 | COc1cccc2c1CCCC2N1CCN(C2CCCCC2)CC1 (stereo unspecified) | 
> 0.7 | 1.6 |  |  | 0.00112 | > 7.5 |  |  | Oc1ccc2c(c1)CCCC2CCCN1CCN(C2CCCCC2)CC1 (stereo unspecified) | 
> 0.7 | 139 |  |  | 0.0305 | > 7.5 |  |  | c1ccc2c(CCCCN3CCN(C4CCCCC4)CC3)cccc2c1 | 
> 0.7 |  |  |  | 0.0146 | > 7.5 |  |  | c1ccc2c(c1)CCCC2CCCCN1CCN(C2CCCCC2)CC1 (stereo unspecified) | 
> 0.7 | 15 |  |  | 0.00542 | > 7.5 |  |  | COc1ccc2c(c1)CCCC2CCCN1CCN(C2CCCCC2)CC1 (stereo unspecified) | 
> 0.7 |  |  |  | 0.00924 | > 7.5 |  |  | COc1cccc2c(CCCN3CCN(C4CCCCC4)CC3)cccc12 | 
> 0.7 | 5.4 |  |  | 0.00785 | > 7.5 |  |  | c1ccc2c(c1)CCCC2CCCCCN1CCN(C2CCCCC2)CC1 (stereo unspecified) | 
> 0.7 | 34 | 3.48 | 25.3 | 0.103 | > 7.5 |  |  | COc1cccc2c1CCCC2CCCCCCN1CCN(C2CCCCC2)CC1 (stereo unspecified) | 
 |  |  | 6.9 |  |  |  |  | Cc1ccccc1NC(=N)Nc1ccccc1C [DITOLYLGUANIDINE] | 
 |  |  | 2.95 | 0.00057 |  | 4.2 |  | c1ccc2c(CCCCCN3CCN(C4CCCCC4)CC3)cccc2c1 | 
> 0.7 |  | 2.45 | 4.9 | 0.00035 | > 7.5 | 4.3 |  | COc1cccc2c1CCCC2CCCCCN1CCN(C2CCCCC2)CC1 (stereo unspecified) | 
> 0.7 |  |  | 1.75 | 0.00865 | > 7.5 |  |  | COc1cccc2c1CCC[C@H]2CCCN1CCN(C2CCCCC2)CC1 | 

Compound | Ki [1] [µM] | Ratio [2] | Ki (D(2) dopamine receptor) [µM] | EC50 (Cavia porcellus [3]) [µM] | Ki (Sigma 2 receptor [4]) [µM] | Ki [5] [µM] | Ratio [6] | Ki (Sigma 2 receptor [8]) [µM] | inhibition at 30 µM (Cavia porcellus [7]) [%]
c1ccc(CCN2CCCCC2)cc1 | > 0.7 |  |  |  | 0.194 | > 7.5 | 1.6 |  | 41
COc1cccc2c1CCCC2CN1CCN(C2CCCCC2)CC1 (stereo unspecified) | > 0.7 | 53 | 4.26 | 11.5 | 0.0164 | > 7.5 |  |  | 

Reference: ChEMBL document CHEMBL1148440, “4-(tetralin-1-yl)- and 4-(naphthalen-1-yl)alkyl derivatives of 1-cyclohexylpiperazine as sigma receptor ligands with agonist sigma2 activity” (J Med Chem, 2004)
